{
  "source": "ChEMBL document CHEMBL3259756",
  "about": "(J Nat Prod, 2014)",
  "key": {"[1]": {"test": "Cytotoxicity against wild type human Saos2 cells assessed as cell mortality at 0.1 to 5 ug/mL after 4 hrs by trypan blue staining-based flow cytometric analysis", "details": "saos-2, 4 h; call rule not given here", "in_short": "(§1)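 Trypan blue exclusion read by flow cytometry. Cells exposed to voacamine at 0.1, 1.0 or 5.0 μg/mL (in DMSO; DMSO-only cultures as extra control) for 4 or 24 h, resuspended in ice-cold PBS, stained with trypan blue (final 0.8 μM) and analysed at once; % dead cells. Three independent experiments, mean ± SD.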"}, "[2]": {"test": "Cytotoxicity against doxorubicin-resistant human Saos2 cells assessed as cell mortality at 0.1 to 5 ug/mL after 4 hrs by trypan blue staining-based flow cytometric analysis", "details": "saos-2, 4 h", "in_short": "as §1"}, "[3]": {"test": "Cytotoxicity against P-gp-deficient human Me30966 cells assessed as cell mortality at 0.1 to 5 ug/mL after 4 hrs by trypan blue staining-based flow cytometric analysis", "type": "ADME", "in_short": "as §1"}, "[4]": {"test": "Cytotoxicity against wild type human Saos2 cells assessed as cell mortality at 5 ug/mL after 24 hrs by trypan blue staining-based flow cytometric analysis", "details": "saos-2, 24 h", "in_short": "as §1"}, "[5]": {"test": "Cytotoxicity against doxorubicin-resistant human Saos2 cells assessed as cell mortality at 5 ug/mL after 24 hrs by trypan blue staining-based flow cytometric analysis", "details": "saos-2, 24 h", "in_short": "as §1"}, "[6]": {"test": "Cytotoxicity against P-gp-deficient human Me30966 cells assessed as cell mortality at 5 ug/mL after 24 hrs by trypan blue staining-based flow cytometric analysis", "type": "ADME", "in_short": "as §1"}, "[7]": {"test": "Cytotoxicity against human AG1522 cells assessed as cell mortality at 5 ug/mL after 24 hrs by trypan blue staining-based flow cytometric analysis", "in_short": "as §1"}, "[8]": {"test": "Cytotoxicity against human AG1522 cells assessed as cell mortality at 0.1 to 5 ug/mL after 4 hrs by trypan blue staining-based flow cytometric analysis", "in_short": "as §1"}, "[9]": {"molecular_target": "T1, ATP-dependent translocase ABCB1 (Homo sapiens, UniProt P08183)", "T1 sequence (P08183 whole entry)": "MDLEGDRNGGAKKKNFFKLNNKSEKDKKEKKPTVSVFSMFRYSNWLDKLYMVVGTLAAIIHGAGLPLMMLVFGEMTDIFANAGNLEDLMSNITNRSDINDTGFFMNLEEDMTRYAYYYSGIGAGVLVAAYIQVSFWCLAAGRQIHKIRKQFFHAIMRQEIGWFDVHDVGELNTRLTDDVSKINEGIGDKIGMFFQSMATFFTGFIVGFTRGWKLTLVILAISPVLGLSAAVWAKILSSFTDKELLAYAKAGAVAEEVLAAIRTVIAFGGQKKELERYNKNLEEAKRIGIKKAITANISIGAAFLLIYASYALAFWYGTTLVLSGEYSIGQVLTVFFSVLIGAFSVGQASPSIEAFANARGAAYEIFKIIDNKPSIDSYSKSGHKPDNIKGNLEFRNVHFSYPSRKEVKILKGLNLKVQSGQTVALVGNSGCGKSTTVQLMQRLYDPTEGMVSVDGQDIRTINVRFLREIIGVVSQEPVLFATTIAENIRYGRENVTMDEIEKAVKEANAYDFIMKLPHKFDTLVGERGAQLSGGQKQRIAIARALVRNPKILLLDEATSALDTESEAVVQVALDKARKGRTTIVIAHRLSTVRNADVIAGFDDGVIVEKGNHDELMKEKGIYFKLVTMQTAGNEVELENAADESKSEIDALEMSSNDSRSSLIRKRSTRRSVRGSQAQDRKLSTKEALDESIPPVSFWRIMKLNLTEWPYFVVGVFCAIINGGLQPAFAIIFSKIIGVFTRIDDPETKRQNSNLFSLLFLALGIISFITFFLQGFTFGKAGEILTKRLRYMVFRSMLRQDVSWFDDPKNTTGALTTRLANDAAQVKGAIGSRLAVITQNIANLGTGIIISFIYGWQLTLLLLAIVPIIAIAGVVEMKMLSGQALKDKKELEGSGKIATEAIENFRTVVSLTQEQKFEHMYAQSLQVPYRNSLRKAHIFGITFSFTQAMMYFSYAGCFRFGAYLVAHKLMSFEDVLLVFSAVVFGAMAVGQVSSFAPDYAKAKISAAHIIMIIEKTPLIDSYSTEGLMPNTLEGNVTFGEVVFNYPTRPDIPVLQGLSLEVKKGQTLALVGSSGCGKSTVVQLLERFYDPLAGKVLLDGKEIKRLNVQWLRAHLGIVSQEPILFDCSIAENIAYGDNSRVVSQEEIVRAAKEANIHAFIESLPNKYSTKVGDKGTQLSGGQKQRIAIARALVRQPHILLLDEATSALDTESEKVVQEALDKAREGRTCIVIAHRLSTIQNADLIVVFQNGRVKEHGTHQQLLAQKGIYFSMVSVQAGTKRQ", "test": "Inhibition of p-gp in doxorubicin-resistant human Saos2 cells assessed as increase in doxorubicin uptake at 1 ug/mL after 3 hrs by flow cytometric analysis", "type": "cell-based", "details": "saos-2, 3 h", "in_short": "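Doxorubicin accumulation by flow cytometry. Osteosarcoma or melanoma cells exposed for 3 h to doxorubicin 1.0 μg/mL alone, with voacamine 1.0 μg/mL, or with cyclosporin A 5.0 μM (control). Cells detached with EDTA/trypsin (10^6 cells/mL), resuspended in ice-cold PBS, 488 nm excitation. Three independent experiments, mean ± SD.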"}, "[10]": {"molecular_target": "T1, ATP-dependent translocase ABCB1", "test": "Inhibition of p-gp in doxorubicin-resistant human Saos2 cells assessed as increase in intracellular doxorubicin retention at 1 ug/mL after 2 hrs by flow cytometric analysis", "type": "cell-based", "details": "saos-2, 2 h", "in_short": "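Efflux by flow cytometry. Cells loaded 1 h with 1.0 μg/mL doxorubicin, washed in PBS, then reincubated 2 h at 37 °C in drug-free medium with or without voacamine (1.0 μg/mL) or cyclosporin A (5.0 μM). Detached, resuspended in ice-cold PBS, analysed for retained doxorubicin fluorescence. Three independent experiments, mean ± SD.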"}, "[11]": {"molecular_target": "T1, ATP-dependent translocase ABCB1", "test": "Inhibition of p-gp in doxorubicin-resistant human Saos2 cells assessed as intracellular doxorubicin distribution in nuclei at 1 ug/mL after 2 to 3 hrs by laser scanning confocal microscopic analysis", "type": "cell-based", "details": "saos-2", "in_short": "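Living SAOS-2-DX cells, with SAOS-2-WT for reference, treated with doxorubicin alone or with voacamine or cyclosporin A as in the flow cytometry uptake/efflux protocol. Intracellular, including nuclear, doxorubicin fluorescence located by laser scanning confocal microscopy.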"}, "[12]": {"test": "Cytotoxicity against doxorubicin-resistant human Saos2 cells assessed as effect on cell survival up to 1 ug/mL after 72 hrs by MTT assay", "type": "cell-based", "details": "saos-2, 72 h", "in_short": "(§2)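 MTT survival assay. Cells seeded 24 h beforehand (1 × 10^4 SAOS-2-DX or 5 × 10^3 Me30966 per well). Voacamine 0.5 or 1.0 μg/mL given alone or 30 min before doxorubicin (Me30966: 0.1 or 0.5 μg/mL; SAOS-2-DX: 0.5 or 1.0 μg/mL). Read at 24 h for Me30966 and 72 h for SAOS-2-DX. Three independent experiments, mean ± SD.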"}, "P-gp (ABCB1)": {"molecular_target": "P-gp (ABCB1) (Homo sapiens, UniProt P08183)", "sequence (P08183 whole entry)": "as above", "test": "Inhibition of p-gp in doxorubicin-resistant human Saos2 cells assessed as potentiation of doxorubicin-induced cytotoxicity by measuring cell survival at 1 ug/mL pretreated for 30 mins followed by 0.5 ug/mL doxorubicin addition measured after 72 hrs by MTT assay relative to doxorubicin-treated cell", "type": "cell-based, SAOS-2", "details": "probe doxorubicin, read-out: Survival", "in_short": "as §2"}, "[13]": {"molecular_target": "T1, ATP-dependent translocase ABCB1", "test": "Inhibition of p-gp in doxorubicin-resistant human Saos2 cells assessed as potentiation of doxorubicin-induced cytotoxicity by measuring cell survival at 0.5 ug/mL pretreated for 30 mins followed by 0.5 ug/mL doxorubicin addition measured after 72 hrs by MTT assay relative to doxorubicin-treated cell", "type": "cell-based", "details": "saos-2, 72 h", "in_short": "as §2"}, "[14]": {"molecular_target": "T1, ATP-dependent translocase ABCB1", "test": "Inhibition of p-gp in doxorubicin-resistant human Saos2 cells assessed as potentiation of doxorubicin-induced cytotoxicity by measuring cell survival at 0.5 ug/mL pretreated for 30 mins followed by 1 ug/mL doxorubicin addition measured after 72 hrs by MTT assay relative to doxorubicin-treated cell", "type": "cell-based", "details": "saos-2, 72 h", "in_short": "as §2"}, "[15]": {"molecular_target": "T1, ATP-dependent translocase ABCB1", "test": "Inhibition of p-gp in doxorubicin-resistant human Saos2 cells assessed as potentiation of doxorubicin-induced cytotoxicity by measuring cell survival at 1 ug/mL pretreated for 30 mins followed by 1 ug/mL doxorubicin addition measured after 72 hrs by MTT assay relative to doxorubicin-treated cell", "type": "cell-based", "details": "saos-2, 72 h", "in_short": "as §2"}, "[16]": {"test": "Cytotoxicity against P-gp-deficient human Me30966 cells assessed as effect on cell survival at 0.5 to 1 ug/mL pretreated for 30 mins followed by 1 ug/mL doxorubicin addition measured after 24 hrs by MTT assay relative to doxorubicin-treated cell", "type": "ADME, cell-based"}, "[17]": {"test": "Cytotoxicity against doxorubicin-resistant human Saos2 cells assessed as induction of morphological changes at 1 ug/mL by phase contrast microscopic analysis", "type": "cell-based", "details": "saos-2", "in_short": "(§3)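 Monolayers viewed by phase contrast microscopy against untreated controls. SAOS-2-DX given 1.0 μg/mL voacamine plus 1.0 μg/mL doxorubicin; Me30966 given 1.0 μg/mL voacamine plus 0.5 μg/mL doxorubicin.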"}, "[18]": {"test": "Cytotoxicity against P-gp-deficient human Me30966 cells assessed as induction of morphological changes at 1 ug/mL by phase contrast microscopic analysis", "type": "ADME, cell-based", "in_short": "as §3"}, "[19]": {"molecular_target": "T1, ATP-dependent translocase ABCB1", "test": "Inhibition of p-gp in doxorubicin-resistant human Saos2 cells assessed as potentiation of 1 ug/mL doxorubicin-induced cytotoxicity by measuring induction of morphological changes at 1 ug/mL by phase contrast microscopic analysis", "type": "cell-based", "details": "saos-2", "in_short": "as §3"}},
  "data": [
    {"smiles": "CC=C1CN(C)C2Cc3c([nH]c4ccccc34)C(c3cc4[nH]c5c(c4cc3OC)CCN3CC4CC(CC)C3C5(C(=O)OC)C4)CC1C2C(=O)OC", "note": "(stereo not given) [VOACAMINE]", "values": [
      {"measurement": "Activity", "setting": "[1]", "result": "Non-toxic"},
      {"measurement": "Activity", "setting": "[2]", "result": "Non-toxic"},
      {"measurement": "Activity", "setting": "[3]", "result": "Non-toxic"},
      {"measurement": "Activity", "setting": "[4]", "result": "Toxic"},
      {"measurement": "Activity", "setting": "[5]", "result": "Toxic"},
      {"measurement": "Activity", "setting": "[6]", "result": "Toxic"},
      {"measurement": "Activity", "setting": "[7]", "result": "Toxic"},
      {"measurement": "Activity", "setting": "[8]", "result": "Non-toxic"},
      {"measurement": "inhibition (INH)", "setting": "[9]", "result": "Active"},
      {"measurement": "inhibition (INH)", "setting": "[10]", "result": "Active"},
      {"measurement": "inhibition (INH)", "setting": "[11]", "result": "Active"},
      {"measurement": "Activity", "setting": "[12]", "result": "Non-toxic"},
      {"measurement": "viability at 72 h, 1 ug/mL", "setting": "P-gp (ABCB1)", "result": 50, "unit": "%"},
      {"measurement": "inhibition (INH)", "setting": "[13]", "result": "Active"},
      {"measurement": "inhibition (INH)", "setting": "[14]", "result": "Active"},
      {"measurement": "inhibition (INH)", "setting": "[15]", "result": "Active"},
      {"measurement": "Activity", "setting": "[16]", "result": "Non-toxic"},
      {"measurement": "Activity", "setting": "[17]", "result": "Non-toxic"},
      {"measurement": "Activity", "setting": "[18]", "result": "Non-toxic"},
      {"measurement": "inhibition (INH)", "setting": "[19]", "result": "Active"}
    ]}
  ]
}
